Source: PubChem BioAssay (several laboratories)
Compounds with a hit are over-represented: about 3.1% of the library has one in this group of screens.
PAFAH2 FP inh: inhibitors of human PAFAH2 | 340,000 compounds, 0.99% hits | AID 492956 | inhibition, % at 3.39 µM | Q99487 | recombinant PAFAH2, FP-rhodamine activity probe, fluorescence polarization;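 active means inhibition above the mean over all tested compounds plus 3 SD, cut at about 30% in these data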;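 further: inhibitors block probe labeling of enzyme so polarization drops; 0% = enzyme with DMSO and 100% = wells lacking PAFAH2 protein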
pPAFAH FP inh: inhibitors of human plasma PAF acetylhydrolase (pPAFAH); AID 463082; Q13093; recombinant pPAFAH, FP-rhodamine probe fluorescence polarization; 330,000 compounds, 1.5% hits; inhibition, % at 3.39 µM;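 active means inhibition above the mean inhibition across the screen plus 3 SD, cut at about 25% in these data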;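 further: inhibitors block binding of the rhodamine activity-based probe so polarization drops; 0% = enzyme with DMSO and 100% = wells lacking pPAFAH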
PAFAH1B2 FP inh: PAFAH1B2 (human) inhibition. P68402. recombinant PAFAH1B2, FP-rhodamine activity probe, fluorescence polarization. inhibition, % at 3.39 µM. 340,000 compounds, 1.2% hits. AID 492953;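 active means inhibition above the mean of all tested compounds plus 3 SD, cut at about 24% in these data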;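 further: 0% = enzyme with DMSO and 100% = wells lacking PAFAH1B2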
Apaf1 inhib: human Apaf-1 inhibition; O14727; reconstituted apoptosome caspase-3 activity, DEVD-Rh110 fluorescence; inhibition, % at 20 µM; 330,000 compounds, 0.71% hits; active means inhibition of at least 40% at 20 µM;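 further: plate controls were DMSO wells for no effect and DEVD-CHO caspase inhibitor wells for full effect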
Target sequence (O14727 whole entry, looked up): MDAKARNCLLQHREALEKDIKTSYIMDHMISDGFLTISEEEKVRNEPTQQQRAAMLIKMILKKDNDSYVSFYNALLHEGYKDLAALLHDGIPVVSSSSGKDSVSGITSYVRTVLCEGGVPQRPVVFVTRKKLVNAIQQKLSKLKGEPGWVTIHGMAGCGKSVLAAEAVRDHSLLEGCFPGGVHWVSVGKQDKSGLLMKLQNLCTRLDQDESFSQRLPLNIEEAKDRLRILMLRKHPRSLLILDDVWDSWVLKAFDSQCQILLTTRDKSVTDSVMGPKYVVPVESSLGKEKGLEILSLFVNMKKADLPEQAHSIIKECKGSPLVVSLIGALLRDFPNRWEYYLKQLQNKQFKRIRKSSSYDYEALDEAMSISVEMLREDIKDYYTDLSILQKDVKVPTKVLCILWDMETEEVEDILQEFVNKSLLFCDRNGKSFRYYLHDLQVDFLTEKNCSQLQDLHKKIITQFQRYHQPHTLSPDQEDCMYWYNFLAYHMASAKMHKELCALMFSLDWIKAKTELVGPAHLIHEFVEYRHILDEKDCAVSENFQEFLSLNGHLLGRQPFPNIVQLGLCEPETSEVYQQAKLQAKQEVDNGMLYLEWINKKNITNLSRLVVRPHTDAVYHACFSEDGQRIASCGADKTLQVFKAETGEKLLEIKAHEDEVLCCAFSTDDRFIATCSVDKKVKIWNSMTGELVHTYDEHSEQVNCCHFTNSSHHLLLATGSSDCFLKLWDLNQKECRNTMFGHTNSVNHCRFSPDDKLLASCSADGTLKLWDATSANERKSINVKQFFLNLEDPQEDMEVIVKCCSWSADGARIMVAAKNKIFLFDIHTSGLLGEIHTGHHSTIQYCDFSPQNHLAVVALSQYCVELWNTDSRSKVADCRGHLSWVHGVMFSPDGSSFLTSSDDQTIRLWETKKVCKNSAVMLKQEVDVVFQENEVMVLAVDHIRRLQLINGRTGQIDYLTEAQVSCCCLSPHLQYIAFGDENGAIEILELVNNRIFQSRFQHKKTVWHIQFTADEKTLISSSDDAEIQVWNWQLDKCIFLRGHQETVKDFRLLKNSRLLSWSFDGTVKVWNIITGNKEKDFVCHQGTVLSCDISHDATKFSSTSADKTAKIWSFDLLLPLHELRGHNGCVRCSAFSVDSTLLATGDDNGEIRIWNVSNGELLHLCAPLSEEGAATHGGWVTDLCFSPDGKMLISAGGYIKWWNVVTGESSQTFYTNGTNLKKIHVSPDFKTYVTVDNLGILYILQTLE
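System: reconstituted apoptosome with Apaf-1, cytochrome c, caspase-9, procaspase-3, dATP; Signal: Rh110 fluorescence intensity; Schedule: 30 min compound preincubation, 50 min activation, room temperature; Reagent: cytochrome c trigger plus (Z-DEVD)2-Rh110 caspase-3 substrate.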
PAFAH1B3 FP inh: inhibitors of human PAFAH1B3; recombinant PAFAH1B3, FP-rhodamine probe, fluorescence polarization; inhibition, % at 3.39 µM; 340,000 compounds, 0.28% hits;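 active means inhibition above the screen-wide average of all tested compounds plus 3 SD, cut at about 25% in these data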;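 further: 0% = enzyme with DMSO only and 100% = wells lacking PAFAH1B3 protein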
* hit, by the source's call.

O=c1oc(-c2cccs2)nc2ccc(Cl)cc12 was read as PAFAH2 FP inh 6.5, pPAFAH FP inh -5.3, PAFAH1B2 FP inh 2.5, Apaf1 inhib 14.4 and PAFAH1B3 FP inh -1.8.
For O=C1NC(c2cccc(Br)c2)=N/C1=C\c1ccco1 the results were PAFAH2 FP inh 6.6, pPAFAH FP inh 30.6*, PAFAH1B2 FP inh -1.8, Apaf1 inhib 7.8 and PAFAH1B3 FP inh -1.9.
Screening O=C1/C(=C\c2cc(Cl)c(O)c(Cl)c2)SC(=S)N1Cc1ccccc1 returned PAFAH2 FP inh -78.4, PAFAH1B2 FP inh -44.9 and PAFAH1B3 FP inh -72.4.
O=C(O)C/C(=C\c1ccc(N2CCOCC2)c([N+](=O)[O-])c1)c1nc2ccccc2s1 was read as PAFAH2 FP inh 12.4, pPAFAH FP inh 26.0*, PAFAH1B2 FP inh 4.2, Apaf1 inhib 0.1 and PAFAH1B3 FP inh -7.5.
O=C(c1cncc(Br)c1)N1CCN(S(=O)(=O)c2ccc(Cl)cc2)CC1 was read as PAFAH2 FP inh 7.5, pPAFAH FP inh 3.3, PAFAH1B2 FP inh 25.1*, Apaf1 inhib 4.0 and PAFAH1B3 FP inh 12.3.
Cc1ccc(NS(=O)(=O)c2cccc(C(=O)NCCCN3CCOCC3)c2)cc1 was read as PAFAH2 FP inh 10.1, pPAFAH FP inh 34.2*, PAFAH1B2 FP inh 1.5, Apaf1 inhib 4.5 and PAFAH1B3 FP inh -0.7.
`Cc1cc(C)n(CCCNC(=O)CCNS(=O)(=O)c2ccccc2C(F)(F)F)n1` gave PAFAH2 FP inh 6.5, pPAFAH FP inh 1.5, PAFAH1B2 FP inh 4.0, Apaf1 inhib 1.0 and PAFAH1B3 FP inh 1.4.
`O=C(COC(=O)CCC1CCCC1)Nc1ccc(Cl)cc1F` gave PAFAH2 FP inh 23.8, pPAFAH FP inh 26.9*, PAFAH1B2 FP inh 6.5, Apaf1 inhib 23.4 and PAFAH1B3 FP inh 6.8.
Screening O=C1OC(c2ccco2)=N/C1=C\c1ccc(-c2cccc(C(F)(F)F)c2)o1 returned PAFAH2 FP inh 10.1, pPAFAH FP inh 27.0*, PAFAH1B2 FP inh 1.1, Apaf1 inhib 7.8 and PAFAH1B3 FP inh 2.6.
Screening CC(=O)Nc1ccc(C23CC4CC(CC(C4)C2)C3)cc1 returned PAFAH2 FP inh 17.0, pPAFAH FP inh 4.1, PAFAH1B2 FP inh 25.5*, Apaf1 inhib 15.4 and PAFAH1B3 FP inh -4.6.
Screening C=C[C@]1(C)C=C2CCC3[C@](C)(CCC[C@@]3(C)C(=O)O)C2CC1 (some centres not stated) returned PAFAH2 FP inh 43.1*, pPAFAH FP inh 8.7, PAFAH1B2 FP inh 68.1*, Apaf1 inhib 4.2 and PAFAH1B3 FP inh 11.4.
For O=C(O)CC/C(=C\c1ccc(N2CCOCC2)c([N+](=O)[O-])c1)c1nc2ccccc2s1 the results were PAFAH2 FP inh 1.7, PAFAH1B2 FP inh 91.7* and PAFAH1B3 FP inh 0.2.
For O=C(O)COc1ccc(/C=N/n2c(COc3ccccc3)nc3ccccc3c2=O)cc1 the results were PAFAH2 FP inh -6.4, pPAFAH FP inh -1.6, PAFAH1B2 FP inh -1.7, Apaf1 inhib -9.7 and PAFAH1B3 FP inh -1.4.
O=C(O)COCC(=O)Nc1ccc(OCCc2ccccc2)cc1 was read as PAFAH2 FP inh 0.7, pPAFAH FP inh -2.8, PAFAH1B2 FP inh 10.4, Apaf1 inhib 6.1 and PAFAH1B3 FP inh 1.0.
For CCc1noc(C)c1C(=O)NNC(=O)COc1ccccc1C the results were PAFAH2 FP inh 5.7, pPAFAH FP inh -3.0, PAFAH1B2 FP inh 8.5, Apaf1 inhib -4.8 and PAFAH1B3 FP inh 1.5.
O=C1Nc2ccc(Br)cc2/C1=C/c1ccc(C(=O)O)cc1 was read as pPAFAH FP inh 7.0 and Apaf1 inhib 7.7.
Screening CCOc1cccc(CNc2ccc(O)cc2)c1OCc1ccc(Cl)cc1Cl returned PAFAH2 FP inh 3.8, pPAFAH FP inh 31.2*, PAFAH1B2 FP inh 9.8, Apaf1 inhib 22.5 and PAFAH1B3 FP inh 16.1.
`O=C1NC(c2cccs2)C(C(=O)c2ccccc2)C(O)(C(F)(F)F)N1` (configuration not stated) gave PAFAH2 FP inh 2.8, pPAFAH FP inh 0.0, PAFAH1B2 FP inh 31.8*, Apaf1 inhib -7.8 and PAFAH1B3 FP inh 2.9.
